Results reported in PMC5439940 (International Journal of Nanomedicine, 2017).

Experiments:
[1] = test system: ASF-LL T-cell leukemic lymphoma; test: Antitumor effect in transplanted mouse T-cell leukemic lymphoma; assay type: in vivo
Outline: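 A/Sn female mice aged 6 or 12 months, one experiment per age, received 10^6 ASF-LL cells SC on day 0. Groups of n=6 got IV free parent drug (10 mg/kg) or an equivalent liposomal prodrug dose in 0.2 mL PBS/1 mM EDTA, pH 7.0, on days 3, 5, 10 and 12. Controls got vehicle. Daily survival monitoring; euthanasia at >20% weight loss and/or food rejection. Mean ± SD, Student's t-test.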

[2] = Plasma retention of liposomal MTX-DG versus intact MTX in mice; assay type: in vivo; details: IV
Outline: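 Female F1(CBA × C57BL/6) mice, 20–22 g, 6–8 weeks old, received 10 mg/kg free parent drug or an equivalent liposomal prodrug dose IV by tail vein (0.2 mL). Groups of n=3 were decapitated at set times and serum collected at 600×g for 10 min. Drug was measured by RP-HPLC after HClO4 deproteinisation; prodrug by RP-HPLC with UV detection at 313 nm. Both were calibrated against spiked or extracted control serum.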

[3] = test system: A549 or CoLo-357 cells; assay type: cell-based, human; details: for Effect of inhibitor on liposome accumulation/binding: preincubation with inhibitor, then liposomes 100 μM total lipids, 37°C

Compound: CN(Cc1cnc2nc(N)nc(N)c2n1)c1ccc(C(=O)N[C@@H](CCC(=O)O)C(=O)O)cc1 [MTX, Methotrexate]
- Delay of palpable lymphoma appearance and tumor growth vs controls ([1]; both experiments, 10 mg/kg MTX or equivalent IV on days 3, 5, 10, 12): significant delay in palpable lymphoma appearance
- Increase in the mean life span vs control group ([1]; first experiment, mice aged 6 months, 4 IV injections, days 3, 5, 10, 12): 23%
- Toxicity / tolerability in old recipient mice ([1]; second experiment, mice aged 12 months, 4 IV injections): pronounced toxicity
- t1/2α and t1/2β of MTX relative to MTX-DG (times lower) [2]: approximately 4 times

Compound: CN(C)CCCN1c2ccccc2Sc2ccc(Cl)cc21 [chlorpromazine]
- Effect of inhibitor on liposome accumulation/binding [3]: concentration-dependent decrease in liposome accumulation

Compound: COc1cc2c(c(OC)c1OC)-c1ccc(OC)c(=O)cc1[C@@H](NC(C)=O)CC2 [colchicine]
- Effect of inhibitor on liposome accumulation/binding [3]: elusive effects

Compound: C=C1[C@@H](C)[C@H]2[C@H](Cc3ccccc3)NC(=O)[C@]23OC(=O)/C=C/[C@H](O)CCC[C@@H](C)C/C=C/[C@H]3[C@@H]1O [cytochalasin B]
- Effect of inhibitor on liposome accumulation/binding [3]: elusive effects

Compound: COC(=O)Nc1nc2ccc(C(=O)c3cccs3)cc2[nH]1 [nocodazole]
- Effect of inhibitor on liposome accumulation/binding [3]: elusive effects

Compound: Methyl-β-cyclodextrin
- Cell death caused by inhibitor ([3]; in the range of concentrations required for the inhibitory studies): > 50%
